Data set [1] relates to HEK293. The data set can be described thus: Cytotoxicity against HEK293 cells. Type of data set: cell-based. Particulars: human.
Data set [2] can be described thus: Cytotoxicity against mouse AB1 cells. In kind it is cell-based.
A short description of data set [3]: Cytotoxicity against mouse Neuro 2a cells. Type of data set: cell-based. To be noted: n2a.
Data set [4] concerns HEK293. The data set can be described thus: Increase in NAD+ concentration in HEK293 cells at 750 uM after 24 hrs by isotope-dilution technique. Type of data set: functional, Homo sapiens.
A short description of data set [5]: Increase in NAD+ concentration in mouse AB1 cells at 750 uM after 24 hrs by isotope-dilution technique. Type of data set: functional.
Data set [6] in a line: Increase in NAD+ concentration in mouse Neuro 2a cells at 750 uM after 24 hrs by isotope-dilution technique. In kind it is functional, N2a.
Data set [7] in a line: Cell viability in mouse AB1 cells at 750 uM after 48 hrs by MTT assay relative to control. Type of data set: cell-based. Particulars: read-out: Activity. Put shortly:
(§1)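 Cells grown 24 h, then exposed to 750 µM compound for 48 h. Viability read by MTT assay and given as % of untreated control. Duplicate experiments.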
(Tetrazolium assays rely on reduction of a dye to a coloured formazan, in cell work by metabolically active cells.)

Data set [8] can be described thus: Cell viability in mouse Neuro 2a cells at 750 uM after 48 hrs by MTT assay relative to control. Type of data set: cell-based, N2a. To be noted: read-out: Activity. Put shortly:
as §1

Data set [9] is described as follows: Cell viability in HEK293 cells at 750 uM after 48 hrs by MTT assay relative to control. In kind it is cell-based. To be noted: human, read-out: Activity. Put shortly:
as §1

Data set [10] is described as follows: Increase in NAD+ concentration in mouse Neuro 2a cells at 670 uM after 24 hrs by isotope-dilution technique relative to control. Type of data set: functional, N2a. Put shortly:
(§2)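 Cells exposed to 670 µM compound for 24 h. NAD+ was then quantified by an MS-based isotope-dilution method using an 18O standard and expressed relative to untreated controls. All cell experiments were run in duplicate.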

For data set [11], the system named is HEK293. As to the kind of experiment: Increase in NAD+ concentration in HEK293 cells at 670 uM after 24 hrs by isotope-dilution technique relative to control. In kind it is functional, Homo sapiens. Put shortly: as §2
Data set [12] is described as follows: Increase in NAD+ concentration in mouse AB1 cells at 670 uM after 24 hrs by isotope-dilution technique relative to control. In kind it is functional. Put shortly:
as §2

For the molecule `CCOC(=O)c1ccc[n+]([C@@H]2O[C@H](COC(C)=O)[C@@H](OC(C)=O)[C@H]2OC(C)=O)c1`, the Activity entry is on record as “Non-toxic” in the data set on HEK293 [1]; “Non-toxic” in data set [2]; “Non-toxic” in [3]; 160% in the data set on HEK293 [4]; 130% in data set [5]; 260% in data set [6].

With `CCOC(=O)c1ccc[n+]([C@@H]2O[C@H](CO)[C@@H](O)[C@H]2O)c1`, the figures for the viability at 48 h, 750 µM in [7], in data set [8] and in data set [9] were 103%, 169% and 92%, respectively.

In the case of `CN(C)C(=O)c1ccc[n+]([C@@H]2O[C@H](CO)[C@@H](O)[C@H]2O)c1`, the viability at 48 h, 750 µM in data set [7] worked out at 132%; in data set [8] it was 35%; in data set [9], 78%.

Take `CNC(=O)c1ccc[n+]([C@@H]2O[C@H](CO)[C@@H](O)[C@H]2O)c1`: the figures for the viability at 48 h, 750 µM in data set [7], in data set [8] and in [9] were 79%, 76% and 72%, respectively.

With `O=C(O)c1ccc[n+]([C@@H]2O[C@H](CO)[C@@H](O)[C@H]2O)c1`, the viability at 48 h, 750 µM is 111% in [7], 125% in data set [8] and 92% in data set [9]. In addition, the Activity came out at 1.7% in data set [10], 1.9% in the data set on HEK293 [11] and 1.5% in [12].

With `COC(=O)c1ccc[n+]([C@@H]2O[C@H](CO)[C@@H](O)[C@H]2O)c1`, the results for the viability at 48 h, 750 µM in [7], in data set [8] and in data set [9] were 125%, 76% and 94%, respectively.

Regarding `C=CCNC(=O)c1ccc[n+]([C@@H]2O[C@H](CO)[C@@H](O)[C@H]2O)c1`, the figures for the viability at 48 h, 750 µM in [7], in [8] and in [9] were 57%, 80% and 78%, respectively.

On to `CCNC(=O)c1ccc[n+]([C@@H]2O[C@H](CO)[C@@H](O)[C@H]2O)c1`, for which the viability at 48 h, 750 µM in [7] stood at 57%; in data set [8], 38%; in data set [9] it was 48%.

Take `NC(=O)c1ccc[n+]([C@@H]2O[C@H](CO)[C@@H](O)[C@H]2O)c1` [NICOTINAMIDE RIBOSIDE]: the viability at 48 h, 750 µM came to 123% in data set [7], 107% in [8] and 111% in data set [9].

For the molecule `O=C(NCCO)c1ccc[n+]([C@@H]2O[C@H](CO)[C@@H](O)[C@H]2O)c1`, the viability at 48 h, 750 µM was found to be 101% in data set [7], 51% in data set [8] and 77% in data set [9].

Source of the values: ChEMBL document CHEMBL1138359, “Syntheses of nicotinamide riboside and derivatives: effective agents for increasing nicotinamide adenine dinucleotide concentrations in mammalian cells” (J Med Chem, 2007).
